Reference: publication PMC3474356 (Chemistry & biology, 2011)

Experiments:
pfNDH2 = pfNDH2 (Plasmodium falciparum, UniProt Q8I302); assay: pfNDH2 enzyme activity assay; type: biochemical
P. falciparum Dd2 strain = assay: P. falciparum Dd2 growth inhibition; type: cell-based; details: Plasmodium falciparum, DD2, read-out: EC50 growth Dd2
[1] = tested on: Dd2-scDHOD parasite strain; assay: Transgenic Dd2-scDHOD growth inhibition; type: cell-based; details: Plasmodium falciparum, DD2, read-out: EC50 growth Dd2-scDHOD
hsCYT bc1 = hsCYT bc1 (Homo sapiens, UniProt P00156); assay: Cytochrome c reductase activity, human; type: biochemical
Method in brief: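 Mitochondria from HEK293 cells pelleted at 400 g for 10 min, disrupted by N2 cavitation, then debris spin, 10,000 g pellet and 1–2 M sucrose gradient. Mitochondria (40 ug/ml) in 250 mM sucrose, 50 mM KH2PO4, 0.2 mM EDTA, 1 mM NaN3, 2.5 mM KCN with 50 uM cytochrome c. Started with 25 uM decylubiquinol; cytochrome c reduction read at 550 nm over the first 60 s.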

P. falciparum 3D7 strain = assay: P. falciparum 3D7 growth inhibition; type: cell-based; details: Plasmodium falciparum, 3D7, read-out: EC50 growth 3D7
pfDHOD = target: T1, pfDHOD (Plasmodium falciparum, UniProt Q08210); assay: pfDHOD chromogen; type: biochemical
T1 sequence (Q08210 24-569): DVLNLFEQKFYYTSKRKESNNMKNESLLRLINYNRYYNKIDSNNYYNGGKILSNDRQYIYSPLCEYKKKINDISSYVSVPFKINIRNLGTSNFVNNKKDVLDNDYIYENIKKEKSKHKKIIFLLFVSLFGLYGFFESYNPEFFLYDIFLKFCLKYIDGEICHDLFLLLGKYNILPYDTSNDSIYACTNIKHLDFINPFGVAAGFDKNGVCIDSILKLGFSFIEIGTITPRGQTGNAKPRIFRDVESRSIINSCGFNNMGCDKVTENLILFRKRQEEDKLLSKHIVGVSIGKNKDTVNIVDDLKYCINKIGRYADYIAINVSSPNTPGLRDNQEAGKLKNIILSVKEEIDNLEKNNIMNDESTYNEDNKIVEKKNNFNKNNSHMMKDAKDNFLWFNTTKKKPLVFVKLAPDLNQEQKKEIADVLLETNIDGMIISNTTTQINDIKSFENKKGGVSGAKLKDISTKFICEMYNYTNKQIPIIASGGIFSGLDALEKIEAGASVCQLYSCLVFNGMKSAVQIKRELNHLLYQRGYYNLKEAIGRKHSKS
Method in brief: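 DCIP reduction assay in 384-well format. Test compound in serial dilution; reaction started by adding pfDHOD and run for 10 min at 25 °C. Read-out A600.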

liver stage P. berghei = assay: P. berghei liver stage assay in HepG2 cells; type: cell-based; details: Plasmodium berghei, HepG2, 45 h, read-out: IC50 liver stage P. berghei
Method in brief: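 Luciferase-expressing P. berghei ANKA sporozoites (4,000, from mosquito salivary glands) infect 12,000 HepG2 cells with or without test compound; final DMSO 0.3%. Parasite growth is read by luciferase luminescence 45 h post-infection. Results are mean ± SD, and experiments were repeated 2-3 times.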

O=C1C(O)=C([C@H]2CC[C@H](c3ccc(Cl)cc3)CC2)C(=O)c2ccccc21 [atovaquone]
IC50 (pfNDH2): > 20 µM
EC50 (P. falciparum Dd2 strain): 1 nM
EC50 [1]: > 5 µM
IC50 (hsCYT bc1): 350 ± 12 nM
EC50 (P. falciparum 3D7 strain): 1 nM
IC50 (pfDHOD): > 20 µM
IC50 (liver stage P. berghei): 0.3 nM
